Data reported in ChEMBL document CHEMBL1152619, “Synthesis and structure-activity relationships of dehydroaltenusin derivatives as selective DNA polymerase alpha inhibitors” (Bioorg Med Chem, 2009).
Calls of active or inactive are those of the source. The rule behind the calls is not given here.

Assays:
[1] = Inhibition of calf thymus DNA polymerase alpha by [3H]dTTP incorporation assay; parameters: species or system Bos taurus
Summary of the method: (§1)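 Enzymes: pol α immunoaffinity-purified from calf thymus; pol β purified from a recombinant rat pol β expression plasmid. Template-primer was poly(dA)/oligo(dT)12–18 (A/T = 2/1) with [³H]-dTTP as substrate. Inhibitor–enzyme premix was added to standard reaction mixture and incubated for 60 min at 37 °C. Remaining activity was expressed relative to the no-inhibitor control (100%).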

[2] = Selectivity index, ratio of IC50 for rat DNA polymerase beta to IC50 for calf thymus DNA polymerase alpha
[3] = molecular target: DNA polymerase beta (Rattus norvegicus, UniProt P06766); assay: Inhibition of rat DNA polymerase beta by [3H]dTTP incorporation assay; summary of the method: as §1
[4] = molecular target: Myosin light chain kinase, smooth muscle (Homo sapiens, UniProt Q15746); assay: Inhibition of MLCK
[5] = species: Bos taurus; assay: Inhibition of calf thymus DNA polymerase alpha assessed as complete inhibition of enzyme activity at 4 uM by [3H]dTTP incorporation assay

Sequence of Myosin light chain kinase, smooth muscle (Q15746 whole entry): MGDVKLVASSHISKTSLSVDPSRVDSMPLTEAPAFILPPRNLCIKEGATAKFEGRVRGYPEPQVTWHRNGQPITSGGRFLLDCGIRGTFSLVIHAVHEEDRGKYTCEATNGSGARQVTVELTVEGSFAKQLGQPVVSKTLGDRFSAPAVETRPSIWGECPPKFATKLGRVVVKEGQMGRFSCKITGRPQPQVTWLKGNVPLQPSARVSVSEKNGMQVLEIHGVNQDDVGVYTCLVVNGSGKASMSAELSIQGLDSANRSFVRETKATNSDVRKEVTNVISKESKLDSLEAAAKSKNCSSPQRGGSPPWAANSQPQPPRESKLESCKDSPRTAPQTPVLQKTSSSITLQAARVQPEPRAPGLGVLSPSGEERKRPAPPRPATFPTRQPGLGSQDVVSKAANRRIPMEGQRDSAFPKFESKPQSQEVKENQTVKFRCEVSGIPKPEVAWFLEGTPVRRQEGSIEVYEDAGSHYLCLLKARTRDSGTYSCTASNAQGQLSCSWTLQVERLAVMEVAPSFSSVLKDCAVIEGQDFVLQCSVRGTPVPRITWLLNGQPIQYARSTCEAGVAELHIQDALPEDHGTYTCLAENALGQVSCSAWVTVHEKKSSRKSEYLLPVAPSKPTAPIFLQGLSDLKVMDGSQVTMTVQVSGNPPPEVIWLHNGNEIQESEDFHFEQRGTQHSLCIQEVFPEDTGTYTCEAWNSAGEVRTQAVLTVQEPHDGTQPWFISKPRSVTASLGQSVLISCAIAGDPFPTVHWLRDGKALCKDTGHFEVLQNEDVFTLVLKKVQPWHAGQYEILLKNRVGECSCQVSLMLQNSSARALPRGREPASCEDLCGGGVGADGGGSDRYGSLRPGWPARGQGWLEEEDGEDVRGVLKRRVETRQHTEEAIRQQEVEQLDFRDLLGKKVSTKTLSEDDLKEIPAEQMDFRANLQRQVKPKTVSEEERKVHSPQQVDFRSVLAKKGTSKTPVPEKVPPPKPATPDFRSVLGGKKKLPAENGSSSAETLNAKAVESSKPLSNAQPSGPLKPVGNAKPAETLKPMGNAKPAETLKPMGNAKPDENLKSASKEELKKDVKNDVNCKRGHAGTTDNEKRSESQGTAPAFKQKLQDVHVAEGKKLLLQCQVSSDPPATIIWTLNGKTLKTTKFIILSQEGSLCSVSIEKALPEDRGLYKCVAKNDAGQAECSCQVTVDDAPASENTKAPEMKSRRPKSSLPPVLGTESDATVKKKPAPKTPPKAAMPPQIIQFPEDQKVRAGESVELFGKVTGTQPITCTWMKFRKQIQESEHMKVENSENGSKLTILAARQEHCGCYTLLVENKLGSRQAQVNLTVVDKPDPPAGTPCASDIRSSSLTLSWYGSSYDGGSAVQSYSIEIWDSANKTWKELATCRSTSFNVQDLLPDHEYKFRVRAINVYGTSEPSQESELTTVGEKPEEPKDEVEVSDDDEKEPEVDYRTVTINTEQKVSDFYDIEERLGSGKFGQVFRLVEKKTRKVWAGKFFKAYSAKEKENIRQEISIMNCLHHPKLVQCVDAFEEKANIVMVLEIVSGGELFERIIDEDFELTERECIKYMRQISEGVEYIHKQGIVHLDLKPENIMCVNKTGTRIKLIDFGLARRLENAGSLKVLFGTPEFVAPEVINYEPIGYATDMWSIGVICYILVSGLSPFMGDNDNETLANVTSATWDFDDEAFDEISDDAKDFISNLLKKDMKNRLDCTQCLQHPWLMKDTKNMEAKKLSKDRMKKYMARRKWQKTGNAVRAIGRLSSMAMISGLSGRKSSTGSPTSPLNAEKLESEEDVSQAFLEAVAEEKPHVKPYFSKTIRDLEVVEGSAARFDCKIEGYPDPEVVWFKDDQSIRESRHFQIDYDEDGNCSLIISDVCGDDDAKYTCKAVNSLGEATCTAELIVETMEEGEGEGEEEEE

SMILES	IC50 ([1]; read-out: IC50) [µM]	IC50 [1]	Ratio IC50 [2]	IC50 [3] [µM]	IC50 [4] [µM]	Activity [5]
COc1cc(O)c2c(=O)oc3cc(OCc4ccccc4)c(OCc4ccccc4)cc3c2c1	> 200					
CC12C=C(O)C(=O)C=C1c1cc(O)cc(O)c1C(=O)O2 (stereo not given) [DESMETHYLDEHYDROALTENUSIN]	0.89	Dose-dependent effect	142	126		
COc1cc(O)c2c(c1)C1=CC(=O)C(O)=CC1(C)OC2=O (stereo not given) [DEHYDROALTENUSIN]	0.68	Dose-dependent effect	94.1	64	0.69	Active
CCCCCCCCCCCCOc1cc(O)c2c(c1)C1=CC(=O)C(O)=CC1(C)OC2=O (stereo not given)	0.06	Dose-dependent effect	183	11		
CC12C=CC(=O)C=C1c1cccc(O)c1C(=O)O2 (stereo not given)	> 200					
CCCOc1cc(O)c2c(c1)C1=CC(=O)C(O)=CC1(C)OC2=O (stereo not given)	0.18	Dose-dependent effect	194	35		
COc1cc(O)c2c(=O)oc3cc(O)c(O)cc3c2c1	> 200					
COc1cc(O)c2c(c1)C1=CC(=O)C=CC1(C)OC2=O (stereo not given)	> 200					
CC12C=C(O)C(=O)C=C1c1cccc(O)c1C(=O)O2 (stereo not given)	0.24	Dose-dependent effect	371	89		
CCCCCCOc1cc(O)c2c(c1)C1=CC(=O)C(O)=CC1(C)OC2=O (stereo not given)	0.09	Dose-dependent effect	267	24		
